# Source: PubChem
# Cav32 inh = Cav3.2 calcium influx blockers – cell-based, Fluo-4 calcium fluorescence, FDSS, MLSMR library, primary screen. B-score at 10 µM. Voltage-dependent T-type calcium channel subunit alpha-1H (Homo sapiens), O95180. Cav3.2-expressing cells; hits give low values. hit rate 4% among 100,000;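 active = single-dose well whose peak fluorescence ratio is a statistical outlier from its plate by either plate-standardised score or position-corrected B-score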
# PostGolgi yeast = phenotypic screen on post-Golgi transport, primary screen; post-Golgi transport phenotypic cell assay; inhibition, % at 10 µM; hit rate 0.9% among 98,000;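 also: yeast cells grown in 1536-well plates; yeast grown about 18 h at 30C before absorbance read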
# PostGolgi ctrl = growth inhibition of yeast control strain, primary screen, counter-screen for post-Golgi transport modulator project; efflux-deficient yeast background strain, growth absorbance A615, 16 h; inhibition, % at 10 µM; hit rate 5% among 98,000
# E coli WT exp = growth inhibitors of wild-type E. coli, primary screen, strain BW25113, expanded library, OD600 | AID 710, 2007 | growth inhibition, % at 100 µM | hit rate 0.15% among 98,000 | OD600 absorbance;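 active = growth inhibition above about 50% at one test dose, limit read from the data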;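 also: growth measured after 20 h incubation at 37 °C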
# Pyk2 oligo antag = antagonists of Pyk2 self-association, primary screen, Q293 cells, FERM NanoBiT luminescence, HTS; Protein-tyrosine kinase 2-beta (Homo sapiens), Q14289; hits give low values; z-score (the deposit names both 25 µM and 10 µM); hit rate 0.83% among 99,000; AID 1347419, 2020;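 active = Z-score of -3 or lower, scaled per plate to the spread of control and sample wells; inactive = z-score above -3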;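 also: negative z-score means lost luminescence so less FERM oligomerization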
# Ecoli tolC = growth inhibitors of E. coli tolC mutant, primary screen, strain BW25113 ΔtolC::kan, 384-well; OD615; growth inhibition, % at 10 µM (by protocol); hit rate 2.2% among 65,000; AID 573, 2007;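 active = growth inhibition at or above a cutoff equal to the mean over every tested compound plus 3 SD, cut at about 60% in these data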;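 also: growth measured after 20 h incubation at 37 °C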
#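 Test system: tolC-deleted E. coli BW25113; medium: LB with kanamycin 50 µg/mL; compound: single-point testing at 10 µM; incubation: 20 h compound exposure of bacteria at 37 °C; signal: OD at 615 nm; evaluation: growth inhibition in percent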
# Hits are given with their value; - = inactive; . = no result given; ! = not confirmed by another sample. An excerpt weighted towards active compounds, which were near 8.7% of everything screened. Rule as the data show it, unless noted: active = inhibition above about 30%; inactive = the rest.
SMILES,Cav32 inh,PostGolgi yeast,PostGolgi ctrl,E coli WT exp,Pyk2 oligo antag,Ecoli tolC
CC(C)c1ccc(S(=O)(=O)N2CCN(CC(=O)Nc3ccc4c(c3)OCO4)CC2)cc1,-6.9,-,-,-,-,-
COc1ccc(/C=C(/C(=O)Nc2ccccc2C(=O)N2CCCC2)c2ccccc2)cc1,-,-,36,-,-,.
O=C(CSc1nnc(-c2ccccc2)n1Cc1ccco1)Nc1ccc2c(c1)OCCO2,-,-,-,-,-,-
CCOc1cc(NC(=S)NCCCN2CCOCC2)c(OCC)cc1NC(=O)CC(C)C,-,-,-,-,-,.
COc1ccc(/C=N/n2c(SC)nnc2-c2ccccc2)c(OC)c1OC,-,-,-,-,-,-
Cc1nn(-c2ccccc2)c2sc(-c3n[nH]c(=S)o3)cc12,-,-,-,-,-,78
Nc1nonc1-n1nnc(C(=O)O)c1-c1cccs1,-,-,-,-,-,-
O=C(CCNS(=O)(=O)c1ccc(Br)s1)N1CCCCC1,-,-,-,-,-,-
CC(C)c1ccc(N(CC(=O)Nc2ccc(S(=O)(=O)N3CCOCC3)cc2)S(C)(=O)=O)cc1,-7.9,-,-,-,-,.
O=C(CCSc1nc(-c2ccco2)cc(C(F)(F)F)n1)N1CCN(c2ccccn2)CC1,-5.5,-,30,-,-,-
Cc1csc(=Nc2ccc(S(=O)(=O)N3CCOCC3)cc2)n1Cc1ccco1,-,-,44,-,-,-
CN1CCN(CCCN2c3ccccc3Sc3ccc(Cl)cc32)CC1,-5.1!,.,.,.,.,-
COc1cc(S(=O)(=O)NC2CCCCC2)ccc1Cl,-,-,-,-,-,-
O=C(COc1cc(Cl)c(Cl)cc1Cl)Nn1cnnc1,.,-,-,-,-,-
O=C(CSc1nnc(-c2ccccc2)n1Cc1ccco1)NCc1ccc2c(c1)OCO2,-4.1,-,-,-,-,.
CCCc1nc(SCC(=O)N2c3ccccc3CC2C)c2c(C)c(C)sc2n1 (stereo not drawn),-,-,-,-,-,.
Cc1nn(Cc2c(Cl)cccc2Cl)c(C)c1NC(=O)c1cc(C(C)C)on1,-,-,-,-,.,-
COc1ccc2nc(NCCCNC(=O)c3cc(OC)c(OC)c(OC)c3)c(C#N)cc2c1,-,34,-,-,-,-
CCOc1ccc(N(CC(=O)N2CCc3ccccc32)S(=O)(=O)c2c(C)noc2C)cc1,-,-,-,-,.,-
COc1ccc(N2CCN(C(=O)COc3ccc(Cl)cc3Cl)CC2)cc1,.,-,-,-,-,.
CCOC(=O)CSc1nc2cc(C(=O)NCc3ccco3)ccc2c(=O)n1-c1ccc(F)cc1,-,-,-,-,-,-
O/N=C/c1cc(Cl)ccc1OCc1cccc2ccccc12,-,-,61,-,.,.
Cc1c(C(=O)NC(C)C)sc2ncn(CC(=O)N3CCC(C)CC3)c(=O)c12,-,-,-,-,-,.
CN(C)c1nc(-c2ccccc2)c2cnn(Cc3ccccc3)c2n1,-,-,-,-,-,-
CCC1SC2=NC(C)=C(C(=O)OCCOC)C(/C=C/c3ccccc3OC)N2C1=O (stereo not drawn),-5.77,-,-,-,-,.
SMILES,Cav32 inh,PostGolgi yeast,PostGolgi ctrl,E coli WT exp,Pyk2 oligo antag,Ecoli tolC
O=C(C1=C[C@H](C2CC2)C[C@H](OCCCCO)O1)N1CCOCC1,-,.,.,.,.,.
COc1ccc(CNc2nc(-c3cccnc3)nn2C(=O)c2cccs2)cc1,.,-,40.1,-,-,-
Cc1ccc(OCCSCc2nc3ccccc3[nH]2)cc1,-5.5,-,-,-,-,.
Cn1cccc1Cc1nnc(SCC(=O)Nc2ccc3c(c2)OCO3)n1-c1ccc(F)cc1,-8.52,-,-,-,.,-
O=c1c(-c2nnc(SCc3ccc(Cl)cc3Cl)o2)cccn1Cc1ccccc1,-,-,66,-,-,.
O=C(c1cc(C2CC2)nc2ccc(Br)cc12)N1N=C(C(F)F)CC1(O)C(F)F (stereo not drawn),-7.5,.,.,.,-3.3,.
COc1ccc(/C=N/N=C2/NC(=O)C(c3ccccc3)S2)c(OC)c1 (stereo not drawn),-,-,-,-,-,.
COc1cc(-c2nnc(SC(C)C(=O)Nc3c(C)n(C)n(-c4ccccc4)c3=O)o2)cc(OC)c1OC (stereo not drawn),-,-,-,-,-,.
CCCC(c1nnnn1CC1CCCO1)N1CCN(c2cc(Cl)ccc2C)CC1 (stereo not drawn),.,-,-,-,-,-
Cc1ccc(-c2noc(CN3CCN(c4ccccc4F)CC3)n2)cc1,.,-,-,-,.,84.4
CCOC(=O)c1c(NC(=O)CSc2nnc(CNc3ccc(F)cc3)o2)sc(C)c1C,-4.6,-,38,-,-,-
COC(=O)C1=C(C)N=c2s/c(=C/c3ccoc3)c(=O)n2C1c1ccccc1 (stereo not drawn),-,-,59,-,-,-
Cc1ccc(S(=O)(=O)N2CCCC(C(=O)N3CCCc4ccccc43)C2)cc1 (stereo not drawn),-,-,-,-,-,.
COc1ccccc1NC(=O)CSc1nc(O)cc(=O)[nH]1,-,-,-,-,-,-
O=c1[nH][nH]c(C(F)(F)F)c1C=NCc1cccc(Cl)c1,-,-,-,-,-,.
COc1cc2[nH]c(=O)n(CCCCCC(=O)N3CC=C(c4ccccc4)CC3)c(=O)c2cc1OC,-,-,-,-,-,.
CCCCN1C(=O)Cc2c1nc(N)c1c(N)nc(N(CCC)CCC)c(C#N)c21,.,-,-,-,-3.64,.
O=S(=O)(Nc1ccc2c(c1)oc1ccccc12)N1CCCC1,-5.9,-,47,-,-,-
COC(=O)c1sccc1NC(=O)Nc1cccc(Cl)c1Cl,-,-,34,-,-,.
Cc1ccc(C2(C)NC(=O)N(CCOc3ccccc3)C2=O)cc1 (stereo not drawn),-3.3,-,-,-,-,.
Cc1ccc2c(c1)N(Cc1ccncc1)C(=O)C(C)O2 (stereo not drawn),-,-,-,-,-,-
CC1CCN(C(=S)c2cn(Cc3ccc(F)cc3)c3ccccc23)CC1,-,-,-,-,-,.
c1ccc(CC2CCN(Cc3nc(-c4ccccc4)no3)CC2)cc1,-,-,-,-,-,69.9
CC(=O)Nc1ccc(C(=O)CSc2ncn(-c3ccccc3)n2)cc1,-,-,35,-,-,-
Clc1ccc(-c2noc(CSc3nnc(-c4ccncc4)n3-c3ccccc3)n2)cc1,-4.91,-,-,-,-,.
COc1ccc(CCCc2nnc(SCC(=O)Nc3ncc(C)s3)o2)cc1,-,-,42.7,-,-,-
CCOC(=O)N1CCN(CCC(=O)Nc2ccc(OC(F)(F)F)cc2)CC1,-,-,-,-,-,-
CC(C)Cn1cc(C(=O)N2CCN(c3ccccn3)CC2)c2c3ccccc3n(C)c2c1=O,-,-,-,-,-,-
O=C(NCC1CCCO1)c1coc2nc3ccccc3nc12 (stereo not drawn),-,-,-,-,-,-
